Reference: ChEMBL document CHEMBL3872211, “4, 5-Dihydrooxazole-pyrazoline hybrids: Synthesis and their evaluation as potential antimalarial agents” (Eur J Med Chem, 2016)
In brackets after ≈: the same amount, converted by molar mass. Activity calls are given as the source filed them. The calls are words filed in the database; no cut-off is given here.

Assays:
[1] = test system: Plasmodium falciparum; test: Antimalarial activity against chloroquine-sensitive Plasmodium falciparum 3D7 infected in human red blood cells assessed as inhibition of schizont stage parasite growth measured after 24 hrs by giemsa staining based assay; assay type: functional, cell-based; conditions: 3D7, 24 h
Method in brief: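 Parasitized RBCs (2-3% parasitemia, 8% hematocrit) in RPMI 1640 with human AB+ serum were exposed to serial dilutions of test samples from 1 mg/ml stock. Incubation was 24 h at 37 °C under 90% N2/5% CO2/5% O2. Giemsa-stained smears were scored for schizonts (≥3 merozoites). IC50 was taken from dose-response curves by non-linear regression.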

[2] = test system: Plasmodium falciparum; test: Antimalarial activity against chloroquine-resistant Plasmodium falciparum RKL9 infected in human red blood cells assessed as inhibition of schizont stage parasite growth measured after 24 hrs by giemsa staining based assay; assay type: functional, cell-based; conditions: RKL9, 24 h
Method in brief: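 P. falciparum RKL9 parasitized RBCs at 2-3% parasitemia, 8% hematocrit in RPMI 1640 with human AB+ serum. Exposed to serial dilutions of test samples, 24 h at 37 °C under 90% N2/5% CO2/5% O2. Giemsa-stained smears; schizonts (≥3 merozoites) counted; IC50 by non-linear regression of dose-response curves.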

[3] = Selectivity index, ratio of IC50 for cytotoxicity against African green monkey vero cells to IC50 for antimalarial activity against chloroquine-sensitive Plasmodium falciparum 3D7 infected in human red blood cells; assay type: toxicity, cell-based; conditions: read-out: Ratio IC50
Method in brief: (§1)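 SI = CC50/IC50. CC50 from Vero cells exposed 72 h to compound dilutions, MTT read-out (modified Mosmann method). Antimalarial IC50 from 24 h, 37 °C P. falciparum (3D7 or RKL9) RBC culture, Giemsa schizont counts, non-linear regression.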

[4] = Selectivity index, ratio of IC50 for cytotoxicity against African green monkey vero cells to IC50 for antimalarial activity against chloroquine-resistant Plasmodium falciparum RKL9 infected in human red blood cells; assay type: toxicity, cell-based; conditions: read-out: Ratio IC50; method in brief: as §1
[5] = Resistance index, ratio of IC50 for chloroquine-resistant Plasmodium falciparum RKL9 infected in human RBC to IC50 for chloroquine-sensitive Plasmodium falciparum 3D7 infected in human red blood cells; assay type: functional
Method in brief: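 Ratio of IC50 vs RKL9 to IC50 vs 3D7. Both from 24 h, 37 °C culture in RBCs (2-3% parasitemia, 8% hematocrit, RPMI 1640 plus human AB+ serum, 90% N2/5% CO2/5% O2), Giemsa smear schizont counts, non-linear regression.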

[6] = test system: Plasmodium berghei; test: Antimalarial activity against Plasmodium berghei NK65 infected in Swiss albino mouse assessed as mean survival days at 5 mg/kg, po administered 4 hrs post infection for 4 days measured up to 30 days (reference value: 7.2 days); assay type: functional
[7] = test system: Plasmodium berghei; test: Antimalarial activity against Plasmodium berghei NK65 infected in Swiss albino mouse assessed as reduction in parasitemia at 5 mg/kg, po administered 4 hrs post infection for 4 days measured on day 4 post infection by giemsa staining based microscopic method; assay type: functional; set-up: scale not given: the % may be the effect or the level left
Method in brief: (§2)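 Peters 4-day suppressive test: female Swiss albino mice (20-25 g), groups of five, infected ip with about 10-15% P. berghei NK65-parasitized erythrocytes from a donor mouse. Oral dosing began 4 h later and was given on days 0-3. Vehicle-only group served as negative control. On day 4, tail-vein smears were methanol-fixed, Giemsa-stained and read at 1000×. % suppression was calculated against the negative control.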

[8] = test system: mu-oxodimeric heme; test: Binding affinity to mu-oxodimeric heme (unknown origin) assessed as 1:1 stoichiometry for mu-oxodimeric heme-compound complex up to 100 uM at pH 5.8 by Job's plot analysis
Method in brief: (§3)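 Hemin stock was 10 mM in 0.1 M NaOH, sonicated 30 min, then diluted in 20 mM phosphate buffer pH 5.8 to give µ-oxodimeric heme. Compound from 2 mM DMSO stock was titrated in (0-100 µM) and absorbance followed at 362 nm. Log K was obtained by titration, and stoichiometry by molar-fraction Job's plot.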

[9] = test system: Rattus norvegicus; test: Acute toxicity in Wistar rat assessed as inflammatory cells infiltration in periportal area of liver at <300 mg/kg, po measured after 14 days; assay type: organism-based; conditions: in vivo, 336 h
[10] = test system: Heme; test: Binding affinity to monomeric heme (unknown origin) assessed as association constant at pH 7.4 by UV-titration method
Method in brief: (§4)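 Hemin stock was 1.2 mM in DMSO. It was diluted into aqueous DMSO (40%) buffered with HEPES pH 7.4 (0.02 M), or with MES for the pH 5.6 run. The titrant (2 mM stock in DMSO) was added stepwise at 0-100 µM final, and the Soret band was read at 402 nm. Association constant (log K) was derived by titration.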

[11] = test system: mu-oxodimeric heme; test: Binding affinity to mu-oxodimeric heme (unknown origin) assessed as association constant at pH 5.8 by UV-titration method; method in brief: as §3
[12] = test system: Plasmodium berghei; test: Antimalarial activity against Plasmodium berghei NK65 infected in Swiss albino mouse assessed as reduction in parasitemia at 25 mg/kg, po administered 4 hrs post infection for 4 days measured on day 4 post infection by giemsa staining based microscopic method; assay type: functional; set-up: scale not given: the % may be the effect or the level left; method in brief: as §2
[13] = test system: Heme; test: Binding affinity to monomeric heme assessed as 1:1 stoichiometry for heme-compound complex up to 100 uM at pH 5.6 by Job's plot analysis
Method in brief: (§5)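 Monomeric hemin was prepared in 40% DMSO with 0.02 M HEPES (pH 7.4) or 0.02 M MES (pH 5.6). Absorbance was monitored at 402 nm. Complex stoichiometry was determined by a molar-fraction Job's plot.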

[14] = test system: Plasmodium berghei; test: Antimalarial activity against Plasmodium berghei NK65 infected in Swiss albino mouse assessed as mean survival days at 50 mg/kg, po administered 4 hrs post infection for 4 days measured up to 30 days (Rvb= 7.2 days); assay type: functional
[15] = test system: Plasmodium berghei; test: Antimalarial activity against Plasmodium berghei NK65 infected in Swiss albino mouse assessed as reduction in parasitemia at 50 mg/kg, po administered 4 hrs post infection for 4 days measured on day 4 post infection by giemsa staining based microscopic method; assay type: functional; set-up: scale not given: the % may be the effect or the level left; method in brief: as §2
[16] = test system: Heme; test: Binding affinity to monomeric heme assessed as 1:1 stoichiometry for heme-compound complex up to 100 uM at pH 7.4 by Job's plot analysis; method in brief: as §5
[17] = test system: Heme; test: Binding affinity to monomeric heme (unknown origin) assessed as association constant at pH 5.6 by UV-titration method; method in brief: as §4
[18] = test system: Plasmodium berghei; test: Antimalarial activity against Plasmodium berghei NK65 infected in Swiss albino mouse assessed as mean survival days at 25 mg/kg, po administered 4 hrs post infection for 4 days measured up to 30 days (reference value: 7.2 days); assay type: functional

| SMILES | IC50 [1] [µg/mL] | IC50 [2] [µg/mL] | selectivity ratio [3] | selectivity ratio [4] | Ratio IC50 [5] | other results |
| --- | --- | --- | --- | --- | --- | --- |
| O=C(/C=C/c1ccc(O)cc1)c1ccc(OCC2=NCCO2)cc1 | 2.44 (≈ 7.54 µM) |  |  |  |  |  |
| O=C(/C=C/c1ccccc1)c1ccc(OCC2=NCCO2)cc1 | 1.77 (≈ 5.77 µM) |  |  |  |  |  |
| O=C(/C=C/c1cccc(Cl)c1)c1ccc(OCC2=NCCO2)cc1 | 0.577 (≈ 1.69 µM) |  |  |  |  |  |
| c1ccc2c(C3CC(c4ccc(OCC5=NCCO5)cc4)=NN3)c[nH]c2c1 (configuration not stated) | 0.657 (≈ 1.82 µM) |  |  |  |  |  |
| Fc1ccc(C2CC(c3ccc(OCC4=NCCO4)cc3)=NN2c2ccccc2)cc1 (configuration not stated) | 0.645 (≈ 1.55 µM) |  |  |  |  |  |
| COc1ccc(/C=C/C(=O)c2ccc(OCC3=NCCO3)cc2)cc1 | 1.57 (≈ 4.66 µM) |  |  |  |  |  |
| NS(=O)(=O)c1ccc(N2N=C(c3ccc(OCC4=NCCO4)cc3)CC2c2ccc([N+](=O)[O-])cc2)cc1 (configuration not stated) | 0.627 (≈ 1.2 µM) |  |  |  |  |  |
| Clc1ccc(C2CC(c3ccc(OCC4=NCCO4)cc3)=NN2c2ccccc2)cc1 (configuration not stated) | 0.477 (≈ 1.1 µM) | 1.57 (≈ 3.64 µM) | 23.3 | 7.1 | 3.29 |  |
| O=C(/C=C/c1ccc([N+](=O)[O-])cc1)c1ccc(OCC2=NCCO2)cc1 | 0.723 (≈ 2.05 µM) |  |  |  |  |  |
| COc1ccc(C2CC(c3ccc(OCC4=NCCO4)cc3)=NN2c2ccccc2)cc1 (configuration not stated) | 0.545 (≈ 1.27 µM) | 1.57 (≈ 3.67 µM) | 30.4 | 10.5 | 2.88 |  |
| NS(=O)(=O)c1ccc(N2N=C(c3ccc(OCC4=NCCO4)cc3)CC2c2cccc(Cl)c2)cc1 (configuration not stated) | 0.552 (≈ 1.08 µM) | 2.15 (≈ 4.22 µM) | 34.2 | 8.7 | 3.9 |  |
| COc1ccc(C2CC(c3ccc(OCC4=NCCO4)cc3)=NN2)cc1 (configuration not stated) | 1.03 (≈ 2.94 µM) |  |  |  |  |  |
| COc1cccc(C2CC(c3ccc(OCC4=NCCO4)cc3)=NN2c2ccc(S(N)(=O)=O)cc2)c1 (configuration not stated) | 0.413 (≈ 0.815 µM) | 0.936 (≈ 1.85 µM) | 18.4 | 8.1 | 2.27 |  |
| CCN(CC)CCCC(C)Nc1ccnc2cc(Cl)ccc12 (configuration not stated) [CHLOROQUINE] |  |  |  |  |  | MSD [6]: 30 days; Activity [7]: 97.1% |
| c1ccc(N2N=C(c3ccc(OCC4=NCCO4)cc3)CC2c2c[nH]c3ccccc23)cc1 (configuration not stated) | 0.459 (≈ 1.05 µM) | 4.23 (≈ 9.7 µM) | 21.3 | 2.3 | 9.22 |  |
| O=C(/C=C/c1cccc([N+](=O)[O-])c1)c1ccc(OCC2=NCCO2)cc1 | 1.57 (≈ 4.46 µM) |  |  |  |  |  |

| SMILES | IC50 [1] [µg/mL] | IC50 [2] [µg/mL] | selectivity ratio [3] | selectivity ratio [4] | Ratio IC50 [5] | other results |
| --- | --- | --- | --- | --- | --- | --- |
| O=C(/C=C/c1ccc(F)cc1)c1ccc(OCC2=NCCO2)cc1 | 0.813 (≈ 2.5 µM) |  |  |  |  |  |
| O=C(/C=C/c1c[nH]c2ccccc12)c1ccc(OCC2=NCCO2)cc1 | 0.936 (≈ 2.7 µM) |  |  |  |  |  |
| COc1ccc(C2CC(c3ccc(OCC4=NCCO4)cc3)=NN2c2ccc(S(N)(=O)=O)cc2)cc1 (configuration not stated) | 0.322 (≈ 0.636 µM) | 0.737 (≈ 1.45 µM) | 12.5 | 5.5 | 2.29 | Activity [8]: Active; Activity [9]: Non-Toxic; log K [10]: 5.87; log K [11]: 4.34; Activity [12]: 63.89%; Activity [13]: Active; MSD [14]: 15.6 days; Activity [15]: 79.33%; Activity [16]: Active; log K [17]: 4.98; MSD [18]: 11.4 days |
| O=C(/C=C/c1ccc(Cl)cc1)c1ccc(OCC2=NCCO2)cc1 | 0.557 (≈ 1.63 µM) | 1.82 (≈ 5.33 µM) | 25.5 | 7.8 | 3.27 |  |
| CC(=O)N1N=C(c2ccc(OCC3=NCCO3)cc2)CC1c1ccc(Cl)cc1 (configuration not stated) | 0.513 (≈ 1.29 µM) | 1.57 (≈ 3.95 µM) | 29.5 | 9.6 | 3.06 |  |
| CC(=O)c1ccc(OCC2=NCCO2)cc1 | 0.737 (≈ 3.36 µM) |  |  |  |  |  |
| NS(=O)(=O)c1ccc(N2N=C(c3ccc(OCC4=NCCO4)cc3)CC2c2ccc(F)cc2)cc1 (configuration not stated) | 0.419 (≈ 0.847 µM) | 1.77 (≈ 3.59 µM) | 19.8 | 4.6 | 4.23 |  |
| COc1cccc(/C=C/C(=O)c2ccc(OCC3=NCCO3)cc2)c1 | 1.82 (≈ 5.4 µM) |  |  |  |  |  |
| Cc1ccc(/C=C/C(=O)c2ccc(OCC3=NCCO3)cc2)cc1 | 2.68 (≈ 8.34 µM) |  |  |  |  |  |
| NS(=O)(=O)c1ccc(N2N=C(c3ccc(OCC4=NCCO4)cc3)CC2c2ccc(Cl)cc2)cc1 (configuration not stated) | 0.471 (≈ 0.922 µM) | 1.82 (≈ 3.57 µM) | 22.2 | 5.7 | 3.87 |  |
| O=C(/C=C/c1cccc(O)c1)c1ccc(OCC2=NCCO2)cc1 | 0.515 (≈ 1.59 µM) | 1.57 (≈ 4.86 µM) | 23.6 | 7.7 | 3.05 |  |
| NS(=O)(=O)c1ccc(N2N=C(c3ccc(OCC4=NCCO4)cc3)CC2c2ccc3c(c2)OCCO3)cc1 (configuration not stated) | 2.15 (≈ 4.03 µM) |  |  |  |  |  |
| NS(=O)(=O)c1ccc(N2N=C(c3ccc(OCC4=NCCO4)cc3)CC2c2cccc([N+](=O)[O-])c2)cc1 (configuration not stated) | 1.02 (≈ 1.96 µM) |  |  |  |  |  |
| O=C(/C=C/c1ccc2c(c1)OCCO2)c1ccc(OCC2=NCCO2)cc1 | 4.23 (≈ 11.6 µM) |  |  |  |  |  |
| Cc1ccc(C2CC(c3ccc(OCC4=NCCO4)cc3)=NN2c2ccccc2)cc1 (configuration not stated) | 1.01 (≈ 2.45 µM) |  |  |  |  |  |
